The source of these data is article PMC2873839 (Bioorganic & medicinal chemistry, 2010).

This experiment concerns HeLa cells. The experiment is described as follows: Confocal microscopy of subcellular distribution / nuclear staining. It is filed as cell-based. In a few lines:
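HeLa grown in MEM alpha with 10% FBS at 37 °C, 5% CO2, seeded at 4000 cells/well on glass bottom, adhered overnight. Test compound 10–100 μM, 37 °C for 2–19 h, in complete or serum-free medium, then HBSS rinse. Confocal: 63x/1.4 oil objective, 1.1 μm optical slice, excitation 488 nm, emission 560+ nm. Dead cells excluded by morphology; percentage with nuclear staining scored.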

Entries after “also recorded” stand apart in the source; their conditions may differ.

In the case of KKKK [Ru-KKKK], the subcellular distribution result (40 μM, 2 h) is given as “only faint luminescence in the cytoplasm”. Also, under “100 μM, 4 h, complete medium”, the “percentage of cells with additional nuclear staining” value is 17% and the subcellular distribution result is “brighter, punctate cytoplasmic staining; also recorded: punctate staining of the cytoplasm”.
In the case of KSKKQK [Ru-KSKKQK], the subcellular distribution result was “only faint punctate luminescence in the cytoplasm and no nuclear staining” (10 μM, 2 h); “same result; also recorded: Punctate staining of the cytoplasm” (10 μM, 19 h, complete medium).
On to PKKKRKV [Ru-PKKKRKV], for which the subcellular distribution entry (10 μM, 2 h) is “only faint punctate luminescence in the cytoplasm and no nuclear staining”; the subcellular distribution entry (10 μM, 19 h, complete medium) was “same result; also recorded: Punctate staining of the cytoplasm”.
